A short description of test [1]: Mixed type inhibition of TrxR by Michaelis-Menten plot analysis.
Test [2] is described as follows: Time dependent inhibition of TrxR.
The target in test [3] is T1, Thioredoxin reductase (Homo sapiens, UniProt Q16881+Q9NNW7+Q86VQ6). Nature of the test: Inhibition of TrxR in human U87MG cells at 20 uM after 12 hrs by insulin-reducing method. Type of test: cell-based. The settings on record: U-87MG ATCC. An outline of the steps:
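U87 MG glioma cells were treated with compound for 12 h (1% DMSO control), washed in PBS, lysed in Triton/deoxycholate/EDTA/SDS/PMSF buffer and spun at 13000g. Lysate protein (40 µg, BCA) was incubated 30 min at 37 °C with HEPES pH 7.6, EDTA, 1 mM NADPH, 1 µM E. coli Trx and 2.5 mg/ml insulin. Quench with guanidine-HCl/DTNB, read A412, subtract the no-Trx blank.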

Test [4] is described as follows: Reversible inhibition of TrxR by ultrafiltration assay.
The nature of test [5]: Growth inhibition of human U87MG cells after 48 hrs by MTT assay. It is filed as functional, cell-based, U-87MG ATCC. The settings on record: U-87 MG. The method in brief:
(§1)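 Exponentially growing cells were seeded at 4000–5000 per well. LoVo was grown in RPMI 1640 and MIA PaCa-2 and U87 MG in DMEM, each with 10% FBS and penicillin/streptomycin at 37 °C under 5% CO2. Compounds in DMSO (0–50 μM) were added for 48 h, and growth was read by MTT.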
A general note: Tetrazolium dyes change colour on reduction, which living cells bring about.

Test [6] in a line: Binding affinity to TrxR Sec498 residue at pH 8.5 after 2 hrs by BIAM assay.
Test [7] in a line: Binding affinity to TrxR Sec498 residue at pH 6.5 after 2 hrs by BIAM assay.
The test system of a further test is MIA PaCa-2. Nature of the test: Growth inhibition of human MIAPaCa2 cells after 48 hrs by MTT assay. It is filed as functional, cell-based. As to conditions: MIA PaCa-2, 48 h. The method in brief:
as §1

In a further test the test system is LoVo. Nature of the test: Growth inhibition of human LoVo cells after 48 hrs by MTT assay. Type of test: functional, cell-based. The method in brief: as §1
Test [8] deals with T1, Thioredoxin reductase. The experiment in a line: Inhibition of TrxR in human U87MG cells after 12 hrs by insulin-reducing method. It is filed as cell-based. The settings on record: for IC50: u-87mg atcc. An outline of the steps: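 U87 MG cells were treated with graded compound concentrations for 12 h, with 1% DMSO as control. Reactions were quenched with guanidine-HCl/DTNB and read at A412. The Trx-free blank was subtracted.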

Test [9] is described as follows: Binding affinity to TrxR Cys497 residue at pH 8.5 after 2 hrs by BIAM assay.
Test [10] concerns the target T2, Glutathione reductase, mitochondrial (Homo sapiens) (UniProt P00390).
T2 sequence (whole entry): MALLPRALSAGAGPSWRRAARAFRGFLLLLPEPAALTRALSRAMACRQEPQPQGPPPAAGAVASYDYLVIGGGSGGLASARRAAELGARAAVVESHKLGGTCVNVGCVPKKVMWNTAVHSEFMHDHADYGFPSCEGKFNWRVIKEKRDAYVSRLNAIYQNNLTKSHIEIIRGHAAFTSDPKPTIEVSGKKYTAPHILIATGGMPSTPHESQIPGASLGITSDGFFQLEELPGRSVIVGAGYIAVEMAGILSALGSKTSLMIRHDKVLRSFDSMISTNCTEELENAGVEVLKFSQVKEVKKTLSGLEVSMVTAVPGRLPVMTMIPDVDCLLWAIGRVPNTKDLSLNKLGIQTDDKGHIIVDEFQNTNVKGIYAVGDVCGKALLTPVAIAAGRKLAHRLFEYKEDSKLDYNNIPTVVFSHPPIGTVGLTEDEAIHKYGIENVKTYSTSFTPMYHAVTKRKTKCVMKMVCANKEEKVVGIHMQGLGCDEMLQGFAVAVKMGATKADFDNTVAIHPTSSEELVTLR
Nature of the test: Inhibition of human glutathione reductase at 100 uM after 10 mins by GSSH reduction assay.

In test [11] the target is T3, Thioredoxin reductase 1, cytoplasmic (Rattus norvegicus, UniProt O89049).
T3 sequence (O89049 whole entry): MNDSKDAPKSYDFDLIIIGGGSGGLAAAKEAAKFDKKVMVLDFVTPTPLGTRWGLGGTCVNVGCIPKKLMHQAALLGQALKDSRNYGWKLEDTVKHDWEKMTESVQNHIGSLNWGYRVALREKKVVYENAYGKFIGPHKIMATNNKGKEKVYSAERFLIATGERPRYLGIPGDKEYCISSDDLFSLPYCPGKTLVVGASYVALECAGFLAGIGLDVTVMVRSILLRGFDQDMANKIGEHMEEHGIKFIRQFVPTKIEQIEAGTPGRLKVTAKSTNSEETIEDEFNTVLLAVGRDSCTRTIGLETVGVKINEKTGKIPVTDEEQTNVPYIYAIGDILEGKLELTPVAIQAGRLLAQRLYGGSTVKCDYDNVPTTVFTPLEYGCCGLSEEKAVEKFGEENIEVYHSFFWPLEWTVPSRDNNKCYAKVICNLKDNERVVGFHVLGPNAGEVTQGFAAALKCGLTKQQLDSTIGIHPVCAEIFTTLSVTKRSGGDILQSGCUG
Nature of the test: (§2) Inhibition of TrxR1 in rat liver homogenate preincubated for 5 mins measured by DNTB assay. Type of test: tissue-based. An outline of the steps: (§3)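 Rat liver TrxR (purified, 10 μg) in 100 mM potassium phosphate, 2 mM EDTA, pH 7.4 with NADPH, pre-incubated 5 min with inhibitor (DMSO control) at room temperature. DTNB was then added and A412 increase followed over the first 120 s. IC50 given as mean ± SD of triplicate experiments.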

The target in test [12] is T4, Thioredoxin reductase 1, cytoplasmic (Rattus norvegicus) (UniProt O89049).
T4 sequence (whole entry): T3 sequence (O89049 whole entry)
The test is described as §2. It is filed as tissue-based. An outline of the steps:
as §3

Test [13] addresses T1, Thioredoxin reductase. The experiment in a line: Inhibition of human C-terminal truncated TrxR. It is filed as protein assay.
For a further test, the species on record is Homo sapiens. The experiment in a line: Inhibition of human […] Sec498Cys mutant at 100 uM after 10 mins by GSSH reduction assay.

The values below come from ChEMBL document CHEMBL2034909, “Inhibition of thioredoxin reductase by a novel series of bis-1,2-benzisoselenazol-3(2H)-ones: Organoselenium compounds for cancer therapy” (Bioorg Med Chem, 2012).

Calls of active or inactive are those of the source. The rule behind the calls is not given here.

What is called inhibition is the percentage by which the read-out fell short of the control. In general, IC50 refers to the concentration that inhibits the measured activity by half. High values mean weaker potency, low ones greater potency. Take `COc1ccc2[se]n(CCn3[se]c4ccc(OC)cc4c3=O)c(=O)c2c1`: the inhibition entry in test [1], in [2] and in [4] was “Active” each time. In addition, the inhibition against Thioredoxin reductase [3] was greater than 90%; in [6], “Dose-dependent effect”; in test [7], “Dose-dependent effect”; in test [9], “Dose-dependent effect”; in [10], less than 30%; in [12], “Dose-dependent effect”. Further, the 50% inhibitory concentration (IC50) amounted to 1.64 µM in test [5]; 2.84 µM with MIA PaCa-2; 5.28 µM with LoVo; 2 µM against Thioredoxin reductase [8]; 130 nM in test [11].

As to `O=c1c2ccccc2[se]n1CCn1[se]c2ccccc2c1=O` [ETHASELEN], the inhibition result (at Thioredoxin reductase [13]; in the test listed under Homo sapiens; in test [10]) was “inactive” each time. The IC50 in test [5] was determined as 6.41 µM; in the test on MIA PaCa-2, 3.79 µM; in the test with LoVo, 7.67 µM; against Thioredoxin reductase [8], 5 µM. For the same compound, the inhibition entry (on Thioredoxin reductase [8] (U-87MG ATCC); in [12]) was “Dose-dependent effect” each time.
